Experimental data as given in ChEMBL document CHEMBL5058577, “EUbOPEN Chemogenomics Library 2 (Multiplex)” (2022).

Tested on: U2OS
Assay: Multiplex assay against U2OS
Type: toxicity, cell-based
Conditions: human
Method in brief: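 At seeding, live cells were stained with Hoechst33342, BioTracker Green Microtubule Cytoskeleton Dye, MitoTracker Red and Annexin V Alexa Fluor 680. After compound addition they were imaged on a CQ1 microscope at 37°C and 5% CO2, and CellPathfinder machine-learning gating sorted them into Hoechst high-intensity objects or normal cells, with normal cells further split into healthy, pyknosed or fragmented nuclei and pyknosed cells into mitotic or apoptotic. Tubulin, mitochondrial-mass and membrane-permeability phenotypes are given as per cents of cells with healthy nuclei.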

[1] = 12 h, 1 µM, compound concentration 1 uM, replicate 1
[2] = 12 h, 1 µM, compound concentration 1 uM, replicate 2
[3] = 12 h, 10 µM, compound concentration 10 uM, replicate 1
[4] = 12 h, 10 µM, compound concentration 10 uM, replicate 2
[5] = 24 h, 1 µM, compound concentration 1 uM, replicate 1
[6] = 24 h, 1 µM, compound concentration 1 uM, replicate 2
[7] = 24 h, 10 µM, compound concentration 10 uM, replicate 1
[8] = 24 h, 10 µM, compound concentration 10 uM, replicate 2
[9] = 48 h, 1 µM, compound concentration 1 uM, replicate 1
[10] = 48 h, 1 µM, compound concentration 1 uM, replicate 2
[11] = 48 h, 10 µM, compound concentration 10 uM, replicate 1
[12] = 48 h, 10 µM, compound concentration 10 uM, replicate 2

Structure (SMILES): O=C(NCC(=O)N1CC[C@H](N[C@H]2CC[C@@](O)(c3ccc(-c4ncccn4)cn3)CC2)C1)c1cccc(C(F)(F)F)c1 [PF-4136309]
- Population Apoptotic (%) [1]: 79%
- Population Fragmented Nuclei (%) [1]: 25%
- Population Healthy Nuclei (%) [1]: 64%
- Population Hoechst High Intensity Objects (%) [1]: 1%
- Population Membrane Permeable-Phenotype (%) [1]: 6%
- Population Mitochondria Different-Phenotype (%) [1]: 3%
- Population Mitotic Cells (%) [1]: 20%
- Population Normal (%) [1]: 98%
- Population Pyknosed Nuclei (%) [1]: 9%
- Population Tubulin-Different-Phenotype (%) [1]: 4%
- Total Cell Count [1]: 249
- Population Apoptotic (%) [2]: 93%
- Population Fragmented Nuclei (%) [2]: 13%
- Population Healthy Nuclei (%) [2]: 74%
- Population Hoechst High Intensity Objects (%) [2]: 4%
- Population Membrane Permeable-Phenotype (%) [2]: 11%
- Population Mitochondria Different-Phenotype (%) [2]: 5%
- Population Mitotic Cells (%) [2]: 6%
- Population Normal (%) [2]: 95%
- Population Pyknosed Nuclei (%) [2]: 12%
- Population Tubulin-Different-Phenotype (%) [2]: 8%
- Total Cell Count [2]: 138
- Population Apoptotic (%) [3]: 68%
- Population Fragmented Nuclei (%) [3]: 25%
- Population Healthy Nuclei (%) [3]: 62%
- Population Hoechst High Intensity Objects (%) [3]: 4%
- Population Membrane Permeable-Phenotype (%) [3]: 15%
- Population Mitochondria Different-Phenotype (%) [3]: 4%
- Population Mitotic Cells (%) [3]: 31%
- Population Normal (%) [3]: 95%
- Population Pyknosed Nuclei (%) [3]: 12%
- Population Tubulin-Different-Phenotype (%) [3]: 9%
- Total Cell Count [3]: 242
- Population Apoptotic (%) [4]: 60%
- Population Fragmented Nuclei (%) [4]: 22%
- Population Healthy Nuclei (%) [4]: 66%
- Population Hoechst High Intensity Objects (%) [4]: 1%
- Population Membrane Permeable-Phenotype (%) [4]: 25%
- Population Mitochondria Different-Phenotype (%) [4]: 10%
- Population Mitotic Cells (%) [4]: 40%
- Population Normal (%) [4]: 98%
- Population Pyknosed Nuclei (%) [4]: 11%
- Population Tubulin-Different-Phenotype (%) [4]: 11%
- Total Cell Count [4]: 90
- Population Apoptotic (%) [5]: 80%
- Population Fragmented Nuclei (%) [5]: 22%
- Population Healthy Nuclei (%) [5]: 69%
- Population Hoechst High Intensity Objects (%) [5]: 1%
- Population Membrane Permeable-Phenotype (%) [5]: 4%
- Population Mitochondria Different-Phenotype (%) [5]: 2%
- Population Mitotic Cells (%) [5]: 20%
- Population Normal (%) [5]: 98%
- Population Pyknosed Nuclei (%) [5]: 8%
- Population Tubulin-Different-Phenotype (%) [5]: 2%
- Total Cell Count [5]: 304
- Population Apoptotic (%) [6]: 91%
- Population Fragmented Nuclei (%) [6]: 16%
- Population Healthy Nuclei (%) [6]: 76%
- Population Hoechst High Intensity Objects (%) [6]: 3%
- Population Membrane Permeable-Phenotype (%) [6]: 5%
- Population Mitochondria Different-Phenotype (%) [6]: 4%
- Population Mitotic Cells (%) [6]: 8%
- Population Normal (%) [6]: 96%
- Population Pyknosed Nuclei (%) [6]: 7%
- Total Cell Count [6]: 169
- Population Apoptotic (%) [7]: 83%
- Population Fragmented Nuclei (%) [7]: 23%
- Population Healthy Nuclei (%) [7]: 62%
- Population Hoechst High Intensity Objects (%) [7]: 3%
- Population Membrane Permeable-Phenotype (%) [7]: 10%
- Population Mitochondria Different-Phenotype (%) [7]: 3%
- Population Mitotic Cells (%) [7]: 16%
- Population Normal (%) [7]: 96%
- Population Pyknosed Nuclei (%) [7]: 13%
- Population Tubulin-Different-Phenotype (%) [7]: 3%
- Total Cell Count [7]: 271
- Population Apoptotic (%) [8]: 75%
- Population Fragmented Nuclei (%) [8]: 21%
- Population Healthy Nuclei (%) [8]: 70%
- Population Hoechst High Intensity Objects (%) [8]: 0%
- Population Membrane Permeable-Phenotype (%) [8]: 15%
- Population Mitochondria Different-Phenotype (%) [8]: 11%
- Population Mitotic Cells (%) [8]: 25%
- Population Normal (%) [8]: 99%
- Population Pyknosed Nuclei (%) [8]: 7%
- Population Tubulin-Different-Phenotype (%) [8]: 7%
- Total Cell Count [8]: 102
- Population Apoptotic (%) [9]: 87%
- Population Fragmented Nuclei (%) [9]: 14%
- Population Healthy Nuclei (%) [9]: 74%
- Population Hoechst High Intensity Objects (%) [9]: 2%
- Population Membrane Permeable-Phenotype (%) [9]: 4%
- Population Mitochondria Different-Phenotype (%) [9]: 3%
- Population Mitotic Cells (%) [9]: 12%
- Population Normal (%) [9]: 97%
- Population Pyknosed Nuclei (%) [9]: 11%
- Population Tubulin-Different-Phenotype (%) [9]: 3%
- Total Cell Count [9]: 443
- Population Apoptotic (%) [10]: 96%
- Population Fragmented Nuclei (%) [10]: 12%
- Population Healthy Nuclei (%) [10]: 75%
- Population Hoechst High Intensity Objects (%) [10]: 3%
- Population Membrane Permeable-Phenotype (%) [10]: 6%
- Population Mitotic Cells (%) [10]: 4%
- Population Normal (%) [10]: 96%
- Population Tubulin-Different-Phenotype (%) [10]: 4%
- Total Cell Count [10]: 224
- Population Apoptotic (%) [11]: 69%
- Population Fragmented Nuclei (%) [11]: 22%
- Population Healthy Nuclei (%) [11]: 61%
- Population Hoechst High Intensity Objects (%) [11]: 4%
- Population Membrane Permeable-Phenotype (%) [11]: 9%
- Population Mitochondria Different-Phenotype (%) [11]: 5%
- Population Mitotic Cells (%) [11]: 30%
- Population Normal (%) [11]: 95%
- Population Pyknosed Nuclei (%) [11]: 15%
- Population Tubulin-Different-Phenotype (%) [11]: 4%
- Total Cell Count [11]: 360
- Population Apoptotic (%) [12]: 92%
- Population Fragmented Nuclei (%) [12]: 20%
- Population Healthy Nuclei (%) [12]: 60%
- Population Hoechst High Intensity Objects (%) [12]: 0%
- Population Membrane Permeable-Phenotype (%) [12]: 15%
- Population Mitochondria Different-Phenotype (%) [12]: 8%
- Population Mitotic Cells (%) [12]: 7%
- Population Normal (%) [12]: 100%
- Population Pyknosed Nuclei (%) [12]: 18%
- Total Cell Count [12]: 138
